Data from ChEMBL document CHEMBL5532752, “Integrating a quinone substructure into histone deacetylase inhibitors to cope with Alzheimer's disease and cancer” (RSC Med Chem, 2024).
Active and inactive are the calls of the source. The rule behind the calls is not given here.

Experiments:
SH-SY5Y [1] = assay: Cytotoxicity against human SH-SY5Y cells assessed as reduction in cell viability at 10 uM pretreated with antioxidant, NAC for 1 hr followed by incubation with drug for 24 hrs by MUH reagent based spectrophotometric analysis; format: functional
Procedure, shortened: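 SH-SY5Y pretreated 1 h with 2 mM NAC, then exposed to compound at 1 or 10 μM for 24 h. Viability read by MUH hydrolysis (0.01 mg/mL, 30 min, 37 °C; ex 330/em 450 nm) as percent of untreated cells; two-way ANOVA with Tukey post hoc.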

SH-SY5Y [2] = assay: Induction of cell cycle arrest in human SH-SY5Y cells assessed as accumulation of cells at sub-G1 phase at 1 to 10 uM incubated for 72 hrs by propidium iodide staining based flow cytometry; format: functional; conditions: dose 1-10 µM
Procedure, shortened: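 SH-SY5Y exposed to 1 or 10 μM for 72 h, collected, fixed in 70% ice-cold ethanol, stained with propidium iodide-containing cell-cycle reagent 30 min in the dark at room temperature, and analysed by flow cytometry for G0/G1, S, G2/M and sub-G1 fractions; one-way ANOVA, Bonferroni.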

Neurosphere = assay: Neuroprotective activity against C57BL/6N mouse neurosphere assessed as increase in NPC proliferation by measuring increase in neurospheres number at 2.5 to 5 uM measured after 7 days by bright field microscopy; format: functional, tissue-based; conditions: dose 2.5-5 µM, time 7.0 day
Procedure, shortened: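 Neurospheres from sub-ventricular zone of 8-month-old male C57BL/6N mice, dissociated with Accutase, plated as single cells 5 × 10³/well in suspension in EGF/FGF2/N2/B27 medium with 2.5–50 μM compound or DMSO for 7 days. Daily brightfield live imaging; sphere count and total area per image, aggregates >400 μm² only.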

Structure (SMILES)	Activity (SH-SY5Y [1])	Activity (SH-SY5Y [2])	Activity (Neurosphere)
CC1=C(NCc2ccc(C(=O)Nc3ccccc3N)cc2)C(=O)c2ccccc2C1=O	Active	Active	–
CC1=C(NCCCCNC(=O)CS)C(=O)c2ccccc2C1=O	–	–	Active
